Assay results: ChEMBL document CHEMBL3351678, “Benzoquinones as inhibitors of botulinum neurotoxin serotype A” (Bioorg Med Chem, 2014)
Calls of active or inactive are those of the source. No cut-off for these calls is given here.

Legend:
[1] = molecular target: T1, Botulinum neurotoxin type A (Clostridium botulinum, UniProt P0DPI0); test: Competitive inhibition of recombinant Clostridium botulinum neurotoxin serotype A light chain assessed as [13C]-labeled 9-mer cleavage product formation using 66-mer substrate after 25 mins by LC-MS method
T1 sequence (P0DPI0 2-448 limits assumed): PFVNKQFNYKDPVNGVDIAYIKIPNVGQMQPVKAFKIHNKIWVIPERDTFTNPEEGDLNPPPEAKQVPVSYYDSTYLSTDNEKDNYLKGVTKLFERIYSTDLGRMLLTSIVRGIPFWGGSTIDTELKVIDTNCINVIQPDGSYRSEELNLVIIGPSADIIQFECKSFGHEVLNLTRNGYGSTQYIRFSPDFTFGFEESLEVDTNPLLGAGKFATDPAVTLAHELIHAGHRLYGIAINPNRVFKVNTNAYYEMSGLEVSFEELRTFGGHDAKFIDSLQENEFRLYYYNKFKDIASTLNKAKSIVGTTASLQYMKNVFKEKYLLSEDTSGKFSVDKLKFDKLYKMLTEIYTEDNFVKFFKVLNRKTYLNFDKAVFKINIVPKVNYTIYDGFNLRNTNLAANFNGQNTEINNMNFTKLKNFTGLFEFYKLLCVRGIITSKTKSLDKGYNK
Outline: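 66-mer SNAP-25 substrate (5 µM) cleaved by recombinant BoNT/A LC (0.8 nM) in 40 mM HEPES pH 7.4 for 25 min. Quenched with 20% TFA. 13C-labelled 9-mer internal standard added, and cleavage product quantified by LCMS relative to it. IC50 derived from initial velocities using the rearranged IC50 equation.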

[2] = molecular target: Botulinum neurotoxin type A (Clostridium botulinum) (UniProt P0DPI0); test: Inhibition of recombinant Clostridium botulinum neurotoxin serotype A light chain assessed as Kinact to KI ratio at 50 uM after 1.5 hrs by SNAPtide FRET based assay
Chain of Botulinum neurotoxin type A (Clostridium botulinum) (P0DPI0 2-448 limits assumed): as above

[3] = molecular target: Botulinum neurotoxin type A (Clostridium botulinum) (UniProt P0DPI0); test: Irreversible inhibition of recombinant Clostridium botulinum neurotoxin serotype A light chain assessed as Kinact to KI ratio after 1.5 hrs by SNAPtide FRET based assay
[4] = Glutathione reactivity at 1 mM in presence of 1 mM glutathione containing PBS and 1 mM EDTA buffer at pH 7.4 assessed as remaining GSH level after 10 seconds by spectrophotometry by Ellman's method
Outline: (§1)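 Compound (1 mM) incubated with glutathione (1 mM) in PBS + 1 mM EDTA, pH 7.4. At each time point, an aliquot was diluted 1:10 into 4 mg/mL DTNB and absorbance read at 412 nm. Compound blanks included. Free GSH quantified against a 0–1.25 mM GSH standard curve and expressed as % remaining.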

[5] = Glutathione reactivity at 1 mM in presence of 1 mM glutathione containing PBS and 1 mM EDTA buffer at pH 7.4 assessed as remaining GSH level after 30 mins by spectrophotometry by Ellman's method; outline: as §1
[6] = Glutathione reactivity at 1 mM in presence of 1 mM glutathione containing PBS and 1 mM EDTA buffer at pH 7.4 assessed as second order rate constant by spectrophotometry by Ellman's method
Outline: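 Compound and glutathione (1 mM each) in PBS + 1 mM EDTA, pH 7.4. Free thiol followed over time by 1:10 dilution into 4 mg/mL DTNB, A412, with compound blanks and a GSH standard curve. Second-order kGSH of Michael adduct formation derived from 1/[GSH] − 1 = 2kGSH·t.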

[7] = Glutathione reactivity at 1 mM in presence of 1 mM glutathione containing PBS and 1 mM EDTA buffer at pH 7.4 assessed as remaining GSH level after 1 hr by spectrophotometry by Ellman's method; outline: as §1
[8] = molecular target: Botulinum neurotoxin type A (Clostridium botulinum) (UniProt P0DPI0); test: Time dependent inhibition of recombinant Clostridium botulinum neurotoxin serotype A light chain assessed as Kinact to KI ratio after 1.5 hrs by SNAPtide FRET based assay
Outline: (§2)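 Recombinant 425-residue BoNT/A light chain (18.5 nM) with 5 µM SNAPtide FRET substrate in 40 mM HEPES, 0.1% Triton X-100, pH 7.4. Inhibitor is present with enzyme and substrate, without preincubation, across a range of concentrations.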

[9] = molecular target: Botulinum neurotoxin type A (Clostridium botulinum) (UniProt P0DPI0); test: Inhibition of recombinant Clostridium botulinum neurotoxin serotype A light chain assessed as [13C]-labeled 9-mer cleavage product formation at 50 uM using 66-mer substrate after 25 mins by LC-MS method
Outline: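 Inhibitors at 50 µM with recombinant BoNT/A LC (0.8 nM) and 66-mer substrate (5 µM) in 40 mM HEPES pH 7.4. Cleavage ran 25 min, then quenched with 20% TFA. 9-mer product quantified by LCMS against a 13C-labelled 9-mer internal standard.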

[10] = molecular target: T1, Botulinum neurotoxin type A; test: Competitive inhibition of recombinant Clostridium botulinum neurotoxin serotype A light chain assessed as reduction in benzoquinone-mediated BoNT/A inactivation by SNAPtide FRET based assay
[11] = molecular target: T1, Botulinum neurotoxin type A; test: Competitive inhibition of recombinant Clostridium botulinum neurotoxin serotype A light chain assessed as reduction in initial rates of BoNT/A LC activity by SNAPtide FRET based assay
Outline: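 Recombinant 425-aa BoNT/A LC (18.5 nM) and SNAPtide (5 µM) in 40 mM HEPES + 0.1% Triton X-100, pH 7.4. Cleavage read by fluorescence. Velocities fitted to V = Vcontrol/(1 + [I]/IC50) to give IC50.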

[12] = molecular target: T1, Botulinum neurotoxin type A; test: Competitive inhibition of Clostridium botulinum neurotoxin serotype A light chain
[13] = molecular target: Botulinum neurotoxin type A (Clostridium botulinum) (UniProt P0DPI0); test: Time dependent inhibition of recombinant Clostridium botulinum neurotoxin serotype A light chain assessed as Kinact to KI ratio at 200 uM by SNAPtide FRET based assay; outline: as §2

| SMILES | IC50 ([1]; read-out: IC50) | Ratio [2] | Activity [4] | Activity [5] | further results |
| --- | --- | --- | --- | --- | --- |
| NCC(=O)NCc1ccc(-c2ccccc2)cc1 | 160 µM |  |  |  |  |
| CC1=CC(=O)C(C(C)C)=CC1=O |  | 0.38 M⁻¹ s⁻¹ |  |  |  |
| O=C1C=CC(=O)C(Nc2ccccn2)=C1 | 97 µM |  |  |  |  |
| O=C1C=CC(=O)C(c2ccc(I)cc2)=C1 |  | 10 M⁻¹ s⁻¹ |  |  |  |
| COc1ccc(OC)c(Nc2cccc(C(=O)NCc3ccc(Oc4ccccc4)cc3)n2)c1 | 200 µM |  |  |  |  |
| O=C1C=CC(=O)c2cc(O)ccc21 |  | 0.94 M⁻¹ s⁻¹ | 71% | 32% | Ratio [3]: 1.17 M⁻¹ s⁻¹; K [6]: 0.036 min⁻¹; Activity [7]: 22% |
| CC1=CC(=O)c2ccccc2C1=O |  | 1.1 M⁻¹ s⁻¹ |  |  |  |
| O=C1C=CC(=O)C=C1 |  | 17 M⁻¹ s⁻¹ | 24% | 6% | Ratio [3]: 12.4 M⁻¹ s⁻¹; Ratio [8]: 11.8 M⁻¹ s⁻¹; inhibition [9]: Active |
| NCC(=O)Nc1ccc(Oc2ccccc2)cc1 | 120 µM |  |  |  | IC50 [10]: 258 µM; IC50 [11]: 163 µM |
| COc1ccc(OC)c(CNCC(=O)Nc2cccc(OCc3ccccc3)c2)c1 | 25 µM |  |  |  |  |
| COC1=CC(=O)C=C(OC)C1=O |  |  | 45% | 0% | inhibition [2]: inactive |
| O=C1C=CC(=O)C(Cn2cnc(C(=O)NCc3ccc(-c4ccccc4)cc3)n2)=C1 | 2.5 µM |  |  |  |  |
| O=C1C=CC(=O)C(CNCC(=O)Nc2cccc(OCc3ccccc3)c2)=C1 | 18 µM |  |  |  |  |
| O=C1C=CC(=O)C(Cl)=C1 |  | 51 M⁻¹ s⁻¹ |  |  |  |
| COC1=CC(=O)C(OC)=C(c2ccc(C)cc2)C1=O |  | 0.82 M⁻¹ s⁻¹ | 89% | 49% | K [6]: 0.032 min⁻¹; Activity [7]: 35% |
| O=C1C=CC(=O)c2ccccc21 |  | 2 M⁻¹ s⁻¹ | 47% | 20% |  |
| CC1=CC(=O)C=C(C)C1=O |  |  | 22% | 0% | inhibition [2]: inactive |
| ONCC12CC3CC(CC(C3)C1)C2 |  |  |  |  | Ki [12]: 0.46 µM; IC50 [10]: 1.5 µM; IC50 [11]: 1.6 µM |
| O=C1C=CC(=O)C(CCC(=O)O)=C1 |  | 1.2 M⁻¹ s⁻¹ |  |  | IC50 [1]: Not Active |
| Cc1ccc(C2=CC(=O)c3ccccc3C2=O)cc1 |  | 0.91 M⁻¹ s⁻¹ |  |  |  |

| SMILES | IC50 ([1]; read-out: IC50) | Ratio [2] | Activity [4] | Activity [5] | further results |
| --- | --- | --- | --- | --- | --- |
| CC(=O)Oc1cccc2c1C(=O)C=CC2=O |  | 4 M⁻¹ s⁻¹ | 51% | 26% |  |
| O=C1C=C(Cl)C(=O)C=C1Cl |  | 84 M⁻¹ s⁻¹ | 0% | 0% |  |
| O=C1C=CC(=O)C(Nc2cccc(C(=O)NCc3ccc(Oc4ccccc4)cc3)n2)=C1 | 2.3 µM | 1.7 M⁻¹ s⁻¹ |  |  |  |
| COC1=CC(=O)C(c2ccc(C)cc2)=CC1=O |  |  |  |  | inhibition [2]: inactive |
| COc1cccc2c1C(=O)C=CC2=O |  | 0.99 M⁻¹ s⁻¹ | 80% | 27% | K [6]: 0.053 min⁻¹; Activity [7]: 14% |
| O=C(NCc1ccc(-c2ccccc2)cc1)c1nc[nH]n1 | 210 µM |  |  |  |  |
| COC1=CC(=O)C=CC1=O |  | 4.1 M⁻¹ s⁻¹ |  |  |  |
| COc1ccc(OC)c(Cn2cnc(C(=O)NCc3ccc(-c4ccccc4)cc3)n2)c1 | 40 µM |  |  |  |  |
| COC(=O)c1cccc(NC2=CC(=O)C=CC2=O)n1 | 14 µM |  |  |  |  |
| O=C1C=CC(=O)C(c2ccccc2)=C1 |  | 9.7 M⁻¹ s⁻¹ | 21% | 8% |  |
| COC1=C(c2ccc(C)cc2)C(=O)C=CC1=O |  | 9.5 M⁻¹ s⁻¹ | 25% | 19% |  |
| CC1=CC(=O)C=CC1=O |  | 2.5 M⁻¹ s⁻¹ | 35% | 5% |  |
| O=C(NCc1ccc(Oc2ccccc2)cc1)c1ccccn1 | 570 µM |  |  |  |  |
| O=C1C=CC(=O)c2c(O)cccc21 |  | 5.3 M⁻¹ s⁻¹ | 44% | 32% | Ratio [3]: 3.71 M⁻¹ s⁻¹; Ratio [13]: 3.35 M⁻¹ s⁻¹ |
| O=C1C=CC(=O)C(CC(=O)O)=C1 | 9.3 µM | 0.56 M⁻¹ s⁻¹ |  |  |  |
| O=C1C=CC(=O)c2c(OCc3ccccc3)cccc21 |  | 2 M⁻¹ s⁻¹ | 57% | 39% |  |
| C[C@]12CC[C@@H]3c4ccc(C5=CC(=O)C=CC5=O)cc4CC[C@H]3[C@@H]1CCC2=O |  | 3.9 M⁻¹ s⁻¹ |  |  |  |
| NCC(=O)Nc1cccc(OCc2ccccc2)c1 | 417 µM |  |  |  |  |
| O=C1C=CC(=O)c2c(O)ccc(O)c21 |  | 2.2 M⁻¹ s⁻¹ | 85% | 39% | K [6]: 0.025 min⁻¹; Activity [7]: 26% |
